High-throughput results: PubChem BioAssay, The Scripps Research Institute Molecular Screening Center
SMARCA2 activ: SMARCA2 (BRM) function activators, primary screen, cell-based, luminescence, high throughput | MG213 cells, MMTV-luciferase reporter, dexamethasone, overnight | activation, % at 9.1 µM | 370,000 tested, 1% active | AID 652017, 2013; in the data active means activation above about 7.8%;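 further: 0% = vehicle wells and 100% = reference activator wells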
NR2E3 ag-1: inhibitors of NR2E3-RetCOR corepressor binding, primary screen, NR2E3 agonist project, biochemical, TR-FRET, GST-NR2E3, biotin-RetCOR; 1536-well; Photoreceptor-specific nuclear receptor (Homo sapiens), Q9Y5X4; inhibition of corepressor binding, % at 4.78 µM; 320,000 tested, 0.12% active; AID 2300, 2010;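 active means percent inhibition above the cutoff of mean plus 3 SD of all tested compounds, set per screening campaign, cut at about 20% in these data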;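 further: 0% = DMSO wells and 100% = biotin wells as full block of FRET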
Target sequence (Q9Y5X4 whole entry, looked up): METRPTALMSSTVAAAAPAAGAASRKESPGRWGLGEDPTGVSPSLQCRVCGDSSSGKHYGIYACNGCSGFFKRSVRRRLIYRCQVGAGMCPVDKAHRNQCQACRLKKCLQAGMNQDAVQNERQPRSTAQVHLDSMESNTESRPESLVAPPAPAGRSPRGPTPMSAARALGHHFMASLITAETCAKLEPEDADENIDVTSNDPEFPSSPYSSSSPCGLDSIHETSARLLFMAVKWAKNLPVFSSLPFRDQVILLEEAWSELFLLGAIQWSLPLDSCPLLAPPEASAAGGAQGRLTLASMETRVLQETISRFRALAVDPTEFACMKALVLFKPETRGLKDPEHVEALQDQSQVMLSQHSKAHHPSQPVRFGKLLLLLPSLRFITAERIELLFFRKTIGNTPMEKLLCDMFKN
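Test system: GST-NR2E3 and biotin-RetCOR proteins | Quantity: 1.35 nM GST-tagged NR2E3 final | Medium: Tris pH 7.5 | Also added: 7 nM biotin-RetCOR | Dosing: Compound at 4.8 µM, single dose | Timing: 5 h at 4 °C | Detection: Time-resolved FRET | Read-out basis: Percent inhibition | Benchmarks: Biotin wells as high control, 0.6% DMSO wells as low control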
GalR3 antagonist: GalR3 antagonists in HEK293 cells, primary screen, cell-based, fluorescence readout | Galanin receptor type 3 (Homo sapiens), O60755 | HEK293 GalR3-CNG cAMP membrane potential fluorescence; galR3 body fused to GalR1 C-terminus | inhibition, % at 3 µM | 360,000 tested, 0.44% active;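 active means inhibition above the screen-wide average plus 3 SD, cut at about 13% in these data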;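 further: forskolin and galanin both at EC90 stimulate the cells; cAMP rise reported by CNG channel membrane potential dye signal; 0% = forskolin plus galanin with DMSO and 100% = forskolin alone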
COUP-TFII inh: NR2F2 transcriptional activity inhibitors, primary screen, cell-based, luciferase reporter, HEK293T, luminescence | HEK293T NGFI-A luciferase reporter | inhibition, % at 8.6 µM | 370,000 tested, 0.7% active | AID 686940, 2013;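 active means inhibition above a per-plate cutoff, mean inhibition of test wells between control levels plus 3 SD, cut at about 38% in these data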;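 further: cells cotransfected with COUP-TFII expression vector driving the NGFI-A reporter; 0% = median of COUP-TF2 test wells and 100% = reporter-only cells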
NR2E3 ag-2: NR2E3 agonists in two-hybrid cells, primary screen, cell-based, luminescence, CHO-S, Gal4-NCOR/VP16-NR2E3 | luciferase | Photoreceptor-specific nuclear receptor (Homo sapiens), Q9Y5X4 | inhibition of corepressor binding, % at 3.98 µM | 360,000 tested, 0.35% active;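 active means inhibition above the mean of all tested compounds plus 3 SD, cut at about 70% in these data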;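 further: 0% = DMSO with NR2E3 transfected cells and 100% = cells lacking NR2E3 construct; higher means lower luciferase signal from less NR2E3 corepressor binding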
SMARCA2 conf: SMARCA2 (BRM) function activators, confirmation, cell-based, luminescence, triplicate; shares compounds with SMARCA2 activ; MG213 cells, MMTV-luciferase with dexamethasone, overnight; MG213 cells expressing E1A, Rb sequestered; DMSO wells 0%, reference activator 100%; activation, % at 9.1 µM; 3,500 tested, 30% active; AID 652260, 2013;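 active means activation above its plate's cutoff, the mean activation of tested wells plus 3 SD, cut at about 7.9% in these data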
GAL4-VP16 Luc: GAL4-VP16 luciferase reporter activation, counter-screen for SMARCA2 (BRM) activator project, cell-based, pG5luc, luminescence, high throughput | HEK293 GAL4-VP16 pG5luc reporter; scaled: DMSO wells 0%, SAHA wells 100% | 3,500 tested, 41% active | shares compounds with SMARCA2 activ | activation, % at 9.1 µM;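 active means activation above the solvent-only control well mean plus 3 SD, averaged across control plates, cut at about 5.2% in these data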
* hit, by the source's call; . = no result shown. A selection: hits, their analogues and other compounds. The true share with any hit is near 2.2%.

SMILES | SMARCA2 activ | NR2E3 ag-1 | GalR3 antagonist | COUP-TFII inh | NR2E3 ag-2 | SMARCA2 conf | GAL4-VP16 Luc
NC(=O)C1CC(=O)N(c2ccc(OCc3c(Cl)cccc3Cl)cc2)C1 (stereo not drawn) | 8.7* | -5.2 | -3.1 | -15.7 | -2.0 | -5.2 | 0.8
COc1ccc(Nc2ncnc3ccccc23)c(OC)c1 | 9.0* | 1.8 | -1.5 | -15.3 | -26.4 | -2.1 | 0.2
O=C(c1cccc(OCc2ccccc2)c1)N1CCOCC1 | . | -3.6 | . | . | 14.5 | . | .
Cc1ccc(S(=O)(=O)Nc2ccc(-c3nnc(SCc4ccccc4Cl)o3)cc2)cc1 | 4.4 | 0.4 | -2.4 | 6.4 | -20.7 | . | .
Nc1ccccc1C(=O)NN=Cc1cccc([N+](=O)[O-])c1 | 9.1* | . | -5.7 | -35.2 | -83.7 | 15.0* | 2.8
N#Cc1ccccc1CN1C(=O)S/C(=C/c2cccn2-c2ccc(C(=O)O)cc2)C1=O | 0.4 | 1.6 | 0.4 | -4.4 | 21.8 | . | .
O/N=C(/CCc1ccccc1)c1ccc2c(c1)OCCO2 | 11.6* | 2.6 | 0.4 | -37.2 | -110.8 | 11.7* | 11.6*
CN(Cc1ccccc1)C(=O)OCc1cn(Cc2ccccc2F)nn1 | -2.2 | . | . | 4.4 | . | . | .
CC(=O)c1cccc(NS(=O)(=O)c2ccc(N/C=C\C(=O)c3ccc(C)cc3)cc2)c1 | 2.5 | 2.5 | -2.6 | 7.9 | 3.9 | . | .
O=C(O)CC/C(=N/NC(=O)c1cccs1)c1ccccc1 | 9.2* | -2.4 | -3.3 | -55.5 | -112.8 | 4.5 | 2.4
CS(=O)(=O)N[C@@H]1C[C@@H]2O[C@H](CO)CC[C@@H]2O[C@@H]1CCc1ccc(-c2ccccc2F)cc1 | -4.3 | . | . | 15.1 | . | . | .
O=C(Nc1ccc(OCc2ccccc2)cc1)c1ccccc1 | 5.8 | 2.0 | -9.1 | -5.7 | -41.0 | . | .
O=C(COc1ccc(F)cc1)N1CCC(c2ccccc2)C1 (stereo not drawn) | 8.4* | 2.0 | -6.2 | -28.9 | -65.5 | 5.2 | 7.9*
CCSc1nc(N2CCOCC2)c2ccccc2n1 | 13.5* | 3.3 | -5.3 | -14.7 | -8.2 | 2.8 | 0.7
COc1cccc(NC(=O)c2nn(C)cc2Br)c1 | 8.0* | -2.7 | -0.1 | -19.2 | -38.9 | 4.0 | 3.0
COCCN=C1Sc2ccccc2[C@@H]2C[C@H]3[C@H](CON3C)CN12 | 0.9 | . | -6.6 | 4.0 | . | . | .
COC(=O)N/N=C(\C)c1cccs1 | -1.0 | 0.6 | 4.1 | -10.1 | -25.2 | . | .
Cc1ccnc(NC(=O)CNC(=O)c2ccc(C)s2)c1 | 9.8* | -3.2 | -3.6 | -42.0 | 2.2 | 3.9 | 6.7*
C/C(CCc1ccc2c(c1)OCO2)=N\N=C1\NC(=O)CC(C(=O)Nc2ccc(Cl)cc2)S1 (stereo not drawn) | 11.4* | 3.5 | -6.7 | -14.7 | -3.0 | -4.9 | 0.5
O=c1ccsn1Cc1ccccc1 | 1.8 | 1.3 | -5.7 | 6.4 | 29.9 | . | .
CCOc1cccc(/C=C/c2ccc3cccc(O)c3n2)c1OC | 13.6* | 2.3 | -11.9 | -48.3 | -124.2 | -9.4 | 27.8*
Cc1cccc(NC(=O)c2ccc(F)c(S(=O)(=O)NCc3ccco3)c2)c1 | -3.5 | -0.9 | -6.3 | 22.6 | -13.4 | . | .
COC(=O)c1ccc2nc(NC(=O)C3CCCCC3)sc2c1 | 0.8 | 3.9 | -2.5 | -33.3 | -105.3 | . | .
CCC1C(=O)n2nc(-c3ccccc3)cc2N=C1C (stereo not drawn) | 10.4* | 1.8 | -2.4 | -28.7 | -131.0 | 11.9* | 9.2*
Cc1cc(C)cc(OCC(=O)Nc2cccc(-c3nc4ncccc4o3)c2)c1 | 8.6* | -0.3 | 3.9 | 7.2 | 5.8 | -0.7 | 1.5
